Results taken from paper PMC12393906 (Molecular Therapy, 2025).

Legend:
Recombinant human ERO1α = biological target: T1, Recombinant human ERO1α (Homo sapiens, UniProt Q96HE7); assay: fluorescence-based ERO1α activity assay; format: biochemical; details: read-out: IC50 (ERO1α activity); mean ± SD, n = 3
T1 sequence (Q96HE7 24-468): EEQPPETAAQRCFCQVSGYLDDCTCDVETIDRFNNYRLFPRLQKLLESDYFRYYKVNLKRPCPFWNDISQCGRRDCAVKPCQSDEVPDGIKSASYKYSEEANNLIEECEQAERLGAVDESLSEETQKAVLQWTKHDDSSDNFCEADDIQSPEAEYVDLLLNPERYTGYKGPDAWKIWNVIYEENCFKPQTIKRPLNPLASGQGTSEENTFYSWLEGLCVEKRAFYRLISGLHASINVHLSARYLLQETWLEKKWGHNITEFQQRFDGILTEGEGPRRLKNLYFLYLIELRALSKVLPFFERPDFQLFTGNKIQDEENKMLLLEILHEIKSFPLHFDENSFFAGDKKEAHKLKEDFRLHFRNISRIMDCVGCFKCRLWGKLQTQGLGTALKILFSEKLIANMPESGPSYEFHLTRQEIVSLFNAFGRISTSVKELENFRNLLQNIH

Amplex Red assay = format: biochemical; details: Figure 1M, concentration not given
human platelets [1] = assay: Platelet aggregation assay and ATP secretion; format: cell-based; details: 1 μM; 0.015 U/ml thrombin or 0.05 µg/ml CRP
How it was run: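 Washed human platelets, isolated from ACD blood with PGE1 washes and resuspended in HEPES-Tyrode, were pretreated 20 min at 37°C with 0.1% DMSO vehicle or test compound. After agonist addition, aggregation and ATP secretion were recorded in a lumi-aggregometer at 37°C, stirring at 1,000 rpm.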

mouse platelets [2] = assay: Serotonin secretion; format: cell-based; details: 2.5 or 5 μM
mouse platelets [3] = assay: Detection of intracellular ROS; format: cell-based; details: 5 μM
How it was run: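 Platelets from C57BL/6, WT control or Ero1α/β CKO mice were pretreated 20 min at 37°C with or without 0.1% DMSO vehicle or test compound. They were loaded with 1 μM DCF for 10 min, then stimulated 5 min with thrombin or CRP, or left unstimulated. DCF fluorescence was read by flow cytometry.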

mouse blood = assay: Flow chamber assay on collagen-coated surfaces under arterial shear; format: cell-based; details: 5 μM, 50 dyne/cm^2
How it was run: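 Plates were coated with fibrillar type 1 collagen (100 μg/mL, 1 h, 37°C) and washed with PBS/0.05% BSA. ACD-anticoagulated blood was treated 15 min at 37°C with 0.1% DMSO vehicle or 5 μM test compound, then labelled with 1 μM DiOC6 for 5 min. After adding 6 mM CaCl2 and 3 mM MgCl2, blood was perfused at 50 dyne/cm2 (mouse blood: 2 min). Surface coverage and thrombus volume were measured by epifluorescence.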

mouse platelets [4] = assay: Ca2+ mobilization; format: cell-based; details: thrombin, A23187 or thapsigargin
How it was run: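 Mouse platelets were preincubated 20 min with vehicle (0.1% DMSO) or test compound, then loaded with FLIPR Ca2+ 5 dye for 30 min at 37°C in the dark. Release was triggered by 0.02 U/mL thrombin, 0.5 μM A23187 or 5 μM thapsigargin, and influx by adding 2 mM CaCl2. Fluorescence was read at ex 485/em 525 nm and reported as area under the curve (RFU).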

human platelets [5] = assay: Ca2+ mobilization; format: cell-based
Ero1α/β-null platelets = format: cell-based, mouse
How it was run: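 Washed mouse platelets (2 × 10^8/mL in HEPES-Tyrode; C57BL/6 or Ero1α/β-null) were pretreated 20 min at 37°C with 0.1% DMSO vehicle or test compound. Agonist was added for 5 min at 37°C. Cells were stained 15 min with labelled anti-P-selectin or JON/A (activated αIIbβ3) and read by flow cytometry as geometric mean fluorescence intensity.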

C57BL/6 mice [6] = assay: Complete blood counts after intravenous injection; format: in vivo, mouse; details: iv 0.3 μg/g BW; 10 min and 8 h after injection
C57BL/6 mice [7] = assay: Intravital microscopy, laser-induced cremaster arteriolar injury; format: in vivo, mouse; details: iv 0.3 μg/g BW 10 min before IVM
How it was run: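 Male mice (8–12 weeks) were anaesthetised with ketamine/xylazine ip. The cremaster was exteriorised and superfused with 37°C bicarbonate-buffered saline. Vehicle (1% DMSO) or test compound (0.3 μg/g BW) was given iv, and 10 min later DyLight 649 anti-CD42c (0.1 μg/g BW) was given. Laser ablation injured 3–4 arterioles per mouse. Median integrated platelet fluorescence was tracked over time, using […] per group.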

C57BL/6 mice [8] = assay: FeCl3-induced carotid arterial thrombosis; format: in vivo, mouse; details: for time to occlusion (TTO): iv 0.3 μg/g BW
How it was run: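 Male and female mice, 8–12 weeks, were anaesthetised with ip ketamine/xylazine. A 2 × 2 mm filter disc carrying 1.2 μL of 7 or 10% FeCl3 was placed on the carotid artery for 2 min. Flow was monitored by Doppler flow meter. TTO was the time from disc removal to stable occlusion (no flow for 5 min).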

C57BL/6 mice [9] = assay: Tail bleeding time and hemoglobin content; format: in vivo, mouse; details: iv 0.3 μg/g BW
C57BL/6 mice [10] = assay: tMCAO-induced ischemic stroke; format: in vivo, mouse; details: iv 0.3 μg/g BW after 1 h tMCAO; 23 h reperfusion
How it was run: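 Male mice, 10–12 weeks, were anaesthetised with 1.2%–1.5% isoflurane in oxygen and given buprenorphine-ER 0.1 μg/g ip. After 1 h MCA occlusion the filament was withdrawn to restore flow. Vehicle (1% DMSO) or test compound was then given iv. After 23 h reperfusion, Bederson score, grip strength and infarct volume were assessed.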

[11] = at concentrations required to reduce ERO1α activity; cited from earlier work

With `O=C(O)c1cc(N2N=C(C(F)(F)F)/C(=C/c3ccc(-c4ccccc4)o3)C2=O)ccc1Cl` [EN460] the IC50 (Recombinant human ERO1α) was 5.5 ± 1.6 µM, the “inhibition of H2O2 activity” value (Amplex Red assay) was “inhibits H2O2 activity” and the “platelet aggregation and ATP secretion” value (human platelets [1]) was “had no effect”. The “serotonin secretion from resting platelets” value (mouse platelets [2]; no agonist) was “enhanced serotonin secretion from resting platelets”, the “serotonin secretion from activated platelets” value (mouse platelets [2]; thrombin or CRP) was “either enhancing or inhibiting secretion” and the “agonist-induced DCF signal (ROS)” value (mouse platelets [3]; after thrombin) was “reduced the signal”. For the same compound, the “ROS production in resting platelets” value (mouse platelets [3]; no agonist) was “moderately increased ROS production”, the “surface coverage and volume of platelet thrombi” value (mouse blood) was “significantly reduced” and the “Ca2+ release and influx” value (mouse platelets [4]; 0.25 or 0.5 μM) was “no or minimal inhibition”. The “Ca2+ release and influx” value (mouse platelets [4]; 1 or 2.5 μM) was “significantly reduced both Ca^2+ release and influx”, the “thrombin-induced Ca2+ influx” value (human platelets [5]; 0.5 μM) was “reduced thrombin-induced Ca^2+ influx” and the “Ca2+ release and influx” value (human platelets [5]; 2 or 5 μM, activated human platelets) was “significantly inhibited both Ca^2+ release and influx”. For the same compound, the “P-selectin exposure and αIIbβ3 integrin activation in resting platelets” value (Ero1α/β-null platelets; M6766 5 μM, EN460 2.5 μM, no agonist) was “appeared to increase the levels of these surface markers”, the “agonist-induced P-selectin exposure and αIIbβ3 integrin activation” value (Ero1α/β-null platelets; various concentrations, 0.01 U/mL thrombin, 0.025 μg/mL CRP) was “significantly reduced” and the “complete blood counts (CBCs)” value (C57BL/6 mice [6]) was “did not alter CBCs”. The “initial platelet adhesion at sites of laser injury” value (C57BL/6 mice [7]) was “without affecting initial platelet adhesion”, the “platelet accumulation at sites of laser injury” value (C57BL/6 mice [7]) was “significantly inhibited platelet accumulation” and the “carotid arterial thrombosis (time to occlusion)” value (C57BL/6 mice [8]; 0.1 μg/g BW, 7% FeCl3) was “did not inhibit carotid arterial thrombosis”. For the same compound, the “time to occlusion (TTO)” value (C57BL/6 mice [8]; 7% FeCl3) was “significantly prolonged the time to occlusion”, the “time to occlusion (TTO)” value (C57BL/6 mice [8]; 10% FeCl3) was “did not affect TTO” and the “tail bleeding times and blood loss” value (C57BL/6 mice [9]) was “did not prolong tail bleeding times or increase blood loss”. For the same compound, the Bederson score (C57BL/6 mice [10]) was “decreased the Bederson score”, the grip strength (C57BL/6 mice [10]) was “increased grip strength” and the infarct volume (C57BL/6 mice [10]) was “significantly reduced infarct volume”. The thiol reactivity [11] was “exhibits thiol reactivity”.
